ChEMBL document CHEMBL3112528 (ACS Med Chem Lett, 2014)

Experiments:
[1] = Clearance in dog at 0.2 mg/kg, iv and 1 mg/kg, po; assay type: ADME, organism-based, Canis lupus familiaris; conditions: in vivo
[2] = Volume of distribution at steady state in rat at 0.5 mg/kg, iv and 1 mg/kg, po; assay type: ADME, organism-based; conditions: in vivo, read-out: Vdss
Procedure, shortened: (§1)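 Rats (n = 3) given 0.5 mg/kg intravenously and 1.0 mg/kg orally; values reported as mean ± spread over 3 animals.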

[3] = Half life in rat at 0.5 mg/kg, iv and 1 mg/kg, po; assay type: ADME, organism-based; conditions: in vivo; procedure, shortened: as §1
[4] = Oral bioavailability in rat at 1 mg/kg; assay type: ADME, organism-based; conditions: in vivo; procedure, shortened: as §1
[5] = Clearance in rat at 0.5 mg/kg, iv and 1 mg/kg, po; assay type: ADME, organism-based; conditions: in vivo; procedure, shortened: as §1
[6] = Half life in dog at 0.2 mg/kg, iv and 1 mg/kg, po; assay type: ADME, organism-based, Canis lupus familiaris; conditions: in vivo
[7] = Volume of distribution at steady state in dog at 0.2 mg/kg, iv and 1 mg/kg, po; assay type: ADME, organism-based, Canis lupus familiaris; conditions: in vivo, read-out: Vdss
[8] = Oral bioavailability in dog at 1 mg/kg; assay type: ADME, organism-based, Canis lupus familiaris; conditions: in vivo
[9] = Half life in dog at 0.2 mg/kg, iv; assay type: ADME, organism-based, Canis lupus familiaris; set-up: dose 0.2 mg/kg, route intravenous; conditions: in vivo
[10] = Volume of distribution at steady state in dog at 0.2 mg/kg, iv; assay type: ADME, organism-based, Canis lupus familiaris; set-up: dose 0.2 mg/kg, route intravenous; conditions: in vivo, read-out: Vdss
[11] = Clearance in dog at 0.2 mg/kg, iv; assay type: ADME, organism-based, Canis lupus familiaris; set-up: dose 0.2 mg/kg, route intravenous; conditions: in vivo

With `CCOc1ccc(F)c([C@@H](Nc2ccc3c(N)nccc3c2)C(=O)N2CCC[C@@H]2c2cc(NC(=O)OC)ccc2S(=O)(=O)C(C)C)c1` the clearance [1] was 41 mL/min/kg, the Vd [2] was 5.6 L/kg and the half-life [3] was 4.9 h. It also gave a bioavailability [4] of 7.9%, a clearance [5] of 26 mL/min/kg and a half-life [6] of 2.2 h. It also gave a Vd [7] of 4.2 L/kg and a bioavailability [8] of 45%.
For `CCOc1cc([C@@H](Nc2ccc3c(N)nccc3c2)C(=O)NS(=O)(=O)c2ccccc2)ccc1OC(C)C`, the bioavailability [4] was less than 1% and the bioavailability [8] was 3.5%.
With `CCS(=O)(=O)c1ccccc1[C@H]1[C@@H](C(=O)O)CCN1C(=O)[C@H](Nc1ccc2c(N)nccc2c1)c1ccc(F)c(OC)c1` the half-life [9] was 1.1 h, the Vd [10] was 0.65 L/kg and the clearance [11] was 14 mL/min/kg.
`CCOc1cc([C@@H](Nc2ccc3c(N)nccc3c2)C(=O)NCc2ccccc2)ccc1OC(C)C` showed a bioavailability [4] of 31% and a bioavailability [8] of 45%.
